According to ChEMBL document CHEMBL1121677, “8-Hydroxy-2-(di-n-propylamino)tetralin, a new centrally acting 5-hydroxytryptamine receptor agonist” (1981):
Calls of active or inactive are those of the source. The calls are words filed in the database; no cut-off is given here.

Tests used:
Rattus norvegicus [1] = experiment: Inhibition of 5-Hydroxy tryptamine accumulation in striatum part of rat brain after subcutaneous administration; format: functional; conditions: sc
Rattus norvegicus [2] = experiment: Inhibition of dopamine accumulation in striatum part of rat brain after subcutaneous administration; I= Inactive; format: functional, organism-based
Rattus norvegicus [3] = experiment: Inhibition of 5-Hydroxy tryptamine accumulation in hemispheres of rat brain after subcutaneous administration; format: functional; conditions: sc
Rattus norvegicus [4] = experiment: Inhibition of 5-Hydroxy tryptamine accumulation in limbic part of rat brain after subcutaneous administration; format: functional; conditions: sc
Rattus norvegicus [5] = experiment: Inhibition of dopamine accumulation in limbic part of rat brain after subcutaneous administration; I= Inactive; format: functional, organism-based
Rattus norvegicus [6] = experiment: Inhibition of 5-HTP accumulation in hemisphere of rat brain after subcutaneous administration of compound before 60 min to death; format: functional, organism-based
Summary of the method: (§1)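 Nonpretreated rats were given each enantiomer sc 60 min before death. NSD 1015 (100 mg/kg ip) was given 30 min before death, and 5-HTP or Dopa accumulation was measured in brain regions. Values are means ± SEM, n = 4 (some groups n = 3). Statistics: ANOVA followed by Student's t test.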

Rattus norvegicus [7] = experiment: Inhibition of 5-HTP accumulation in limbic part of rat brain after subcutaneous administration of compound before 60 min to death; format: functional, organism-based; conditions: Limbic system; summary of the method: as §1
Rattus norvegicus [8] = experiment: Inhibition of 5-Hydroxy tryptamine accumulation in hemispheres of rat brain after subcutaneous administration; I= Inactive; format: functional, organism-based
Rattus norvegicus [9] = experiment: Inhibition of dopamine accumulation in striatum part of rat brain after subcutaneous administration; format: functional; conditions: sc
Rattus norvegicus [10] = experiment: Inhibition of 5-Hydroxy tryptamine accumulation in striatum part of rat brain after subcutaneous administration; I= Inactive; format: functional, organism-based
Rattus norvegicus [11] = experiment: Inhibition of 5-Hydroxy tryptamine accumulation in limbic part of rat brain after subcutaneous administration; I= Inactive; format: functional, organism-based
Rattus norvegicus [12] = experiment: Inhibition of dopamine accumulation in limbic part of rat brain after subcutaneous administration; format: functional; conditions: sc
Rattus norvegicus [13] = experiment: Inhibition of 5-Hydroxy Tryptamine accumulation in striatum part of rat brain after subcutaneous administration; format: functional; conditions: sc
Rattus norvegicus [14] = experiment: Inhibition of 5-Hydroxy Tryptamine accumulation in hemispheres of rat brain after subcutaneous administration; format: functional; conditions: sc
Rattus norvegicus [15] = experiment: Inhibition of 5-Hydroxy Tryptamine accumulation in limbic part of rat brain after subcutaneous administration; format: functional; conditions: sc

Row | SMILES | ED50 (Rattus norvegicus [1]) [µmol/kg] | ED50 (Rattus norvegicus [2]) | ED50 (Rattus norvegicus [3]) [µmol/kg] | ED50 (Rattus norvegicus [4]) [µmol/kg] | ED50 (Rattus norvegicus [5]) | Concentration (Rattus norvegicus [6]) [ng/g] | Concentration (Rattus norvegicus [7]) [ng/g] | ED50 (Rattus norvegicus [8]) | ED50 (Rattus norvegicus [9]) [µmol/kg] | ED50 (Rattus norvegicus [10]) | ED50 (Rattus norvegicus [11]) | ED50 (Rattus norvegicus [12]) [µmol/kg] | ED50 (Rattus norvegicus [13]) [µmol/kg] | ED50 (Rattus norvegicus [14]) [µmol/kg] | ED50 (Rattus norvegicus [15]) [µmol/kg]
1 | CCCN(CCC)C1CCc2cccc(O)c2C1 (racemic) [8-OH-DPAT] | 0.045 | inactive | 0.068 | 0.048 | inactive |  |  |  |  |  |  |  |  |  | 
2 | CCCN(CCC)[C@@H]1CCc2cccc(O)c2C1 | 0.048 | inactive | 0.052 | 0.036 | inactive | 44 | 63 |  |  |  |  |  |  |  | 
3 | CCCN(CCC)C1CCc2c(O)cccc2C1 (centres undefined) [5-OH-DPAT] |  |  |  |  |  |  |  | inactive | 0.009 | inactive | inactive | 0.011 |  |  | 
4 | CCCN(CCC)[C@H]1CCc2cccc(O)c2C1 |  | inactive |  |  | inactive | 57 | 84 |  |  |  |  |  | 0.075 | 0.09 | 0.061
5 | CCCN(CCC)C1CCc2ccc(O)cc2C1 (centres undefined) |  |  |  |  |  |  |  | inactive | 0.03 | inactive | inactive | 0.027 |  |  | 
6 | CCCN(CCC)[C@@H]1CCc2ccc(O)cc2C1 |  |  |  |  |  |  |  | inactive | 0.17 | inactive | inactive | 0.18 |  |  | 
